# Read-outs that look alike come from different tables or passages of the source.
# Key:
# [1] = target: T1, DOP receptor (Homo sapiens, UniProt P41143); experiment: BRET-based G protein; type: cell-based
# [2] = target: T2, MOP receptor (Homo sapiens, UniProt P35372); experiment: Competitive inhibition of 3H-diprenorphine binding at the MOP receptor; settings: 3H-diprenorphine 0.3 nM
# [3] = target: T1, DOP receptor; experiment: Competitive inhibition of 3H-diprenorphine binding at the DOP receptor; settings: 3H-diprenorphine 0.3 nM
# [4] = target: T3, hKOP receptor (Homo sapiens, UniProt P41145); experiment: BRET-based arrestin3 recruitment assay, hKOP-RLuc8 with arrestin3-mVenus; type: cell-based; settings: Potency for arrestin3 recruitment at hKOP receptor, 5 min after ligand
# Outline: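 HEK293T cells transfected with polyethylenimine (1:3) using 0.2 µg hKOP receptor with C-terminal RLuc8, 15 µg human arrestin3-mVenus and 4.8 µg empty vector (20 µg total), grown in DMEM/10% FBS. Assayed 48 h post-transfection: cells resuspended in PBS, ~200,000/well, 5 µM coelenterazine H, then ligand 5 min later.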
# [5] = target: T2, MOP receptor; experiment: BRET-based G protein; type: cell-based
# [6] = target: T3, hKOP receptor; experiment: BRET-based G protein; type: cell-based; settings: relative to EKC
# [7] = target: T3, hKOP receptor; type: binding
SMILES,EC50 [1] [µM],"Agonistic activity at the DOP receptor, in words ([1]; BRET)","Ki ([2]; Ki MOP, means ± S.E.M. (n=3)) [µM]","Ki ([3]; Ki DOP, means ± S.E.M. (n=3)) [µM]",EC50 [4] [µM],"Agonistic activity at the MOP receptor, in words [5]","EC50 ([1]; read-out: Potency for G protein activation at the DOP receptor, BRET) [µM]","Agonistic activity (GαoB activation) at hKOP receptor, in words [6]",Ki [7] [µM],"Inhibition of 3H-diprenorphine binding (primary testing) ([7]; 100 µM compound, 3H-diprenorphine 0.3 nM)","Ki ([2]; Ki at the MOP receptor, reference ligand) [µM]","Ki ([3]; Ki at the DOP receptor, reference ligand) [µM]"
"O=C(CN1CCCC1C(=O)Nc1nccs1)Nc1cccc(F)c1 (centres unmarked) [MCKK-17R, 1-(2-(3-fluorophenylamino)-2-oxoethyl)-N-(thiazol-2-yl)pyrrolidine-2-carboxamide]",> 1000,most active enantiomer at the DOP receptor,510,290,> 1000,Neither the racemic nor the MCKK-17 stereoisomers displayed significant activity,–,–,–,–,–,–
"O=C(CN1CCCC1C(=O)Nc1nccs1)Nc1cccc(F)c1 (centres unmarked) [MCKK-17S, 1-(2-(3-fluorophenylamino)-2-oxoethyl)-N-(thiazol-2-yl)pyrrolidine-2-carboxamide]",–,did not significantly activate the DOP receptor,> 10000,> 10000,120 ± 47,Neither the racemic nor the MCKK-17 stereoisomers displayed significant activity,> 1000,full agonism relative to EKC,120,–,–,–
"O=C(CN1CCCC1C(=O)Nc1nccs1)Nc1cccc(F)c1 (racemic) [MCKK-17, 1-(2-(3-fluorophenylamino)-2-oxoethyl)-N-(thiazol-2-yl)pyrrolidine-2-carboxamide]",> 1000,–,–,–,160 ± 38,Neither the racemic nor the MCKK-17 stereoisomers displayed significant activity,–,–,–,partially but significantly inhibited,–,–
"CC[C@]12CCN(CC3CC3)[C@H](C(=O)c3ccc(O)cc31)[C@@H]2C [EKC, ethylketocyclazocine, reference compound]",–,–,–,–,–,–,–,–,–,–,0.17 ± 0.1,0.25 ± 0.031
